Results from ChEMBL document CHEMBL1212726, “Inhibition of a viral enzyme by a small-molecule dimer disruptor” (Nat Chem Biol, 2009).
The source made the active and inactive calls.

Legend:
Human gammaherpesvirus 8 [1] = experiment: Induction of KSHV protease dimerization disruption at 30 uM by size exclusion chromatography
Outline: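 KSHV protease (S204G background) at 5 μM in 25 mM potassium phosphate pH 8, 150 mM KCl, 0.1 mM EDTA, 1 mM DTT, incubated with 30 μM compound for 30 min at 30°C (1% DMSO). Dimer and monomer were resolved by elution peaks. DMSO control.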

Human gammaherpesvirus 8 [2] = experiment: Mixed inhibition of KSHV protease at 1 to 10 uM
Outline: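 1 μM KSHV protease in pH 8 phosphate assay buffer with Ac-PVYtQA-ACC substrate at 80, 40, 30, 20, 10, 6, 4 and 2 μM, and inhibitor at 10, 7, 5, 3, 1 and 0 μM. Initial velocities were converted with 2364 rfu per μM substrate.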

Human gammaherpesvirus 8 [3] = experiment: Induction of KSHV protease Trp109 mutant dimerization disruption up to 30 uM by size exclusion chromatography
Human gammaherpesvirus 8 [4] = experiment: Activity at KSHV protease at 1 uM
Outline: (§1)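 Michaelis–Menten kinetics in 100 μl with 1 μM KSHV Pr in assay buffer. P6 substrate at 80, 40, 30, 20, 10, 6, 4 and 2 μM, crossed with inhibitor at 10, 7, 5, 3, 1 and 0 μM. Initial velocities converted at 2364 rfu per μM substrate. […] Mean ± s.d. (n=3).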

Human gammaherpesvirus 8 [5] = experiment: Activity at KSHV protease at 3 uM; outline: as §1
Human gammaherpesvirus 8 [6] = experiment: Activity at KSHV protease at 5 uM; outline: as §1
Human gammaherpesvirus 8 [7] = experiment: Activity at KSHV protease at 7 uM; outline: as §1
Human gammaherpesvirus 8 [8] = experiment: Activity at KSHV protease at 10 uM; outline: as §1
Human gammaherpesvirus 8 [9] = experiment: Ratio of Kcat to Km for KSHV protease at 1 uM; outline: as §1
Human gammaherpesvirus 8 [10] = experiment: Ratio of Kcat to Km in KSHV protease at 3 uM; outline: as §1
Human gammaherpesvirus 8 [11] = experiment: Ratio of Kcat to Km in KSHV protease at 5 uM; outline: as §1
Human gammaherpesvirus 8 [12] = experiment: Ratio of Kcat to Km in KSHV protease at 7 uM; outline: as §1
Human gammaherpesvirus 8 [13] = experiment: Ratio of Kcat to Km in KSHV protease at 10 uM; outline: as §1
Human gammaherpesvirus 8 [14] = experiment: Inhibition of KSHV protease at 10 uM by fluorogenic activity assay
Outline: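 Screen: protease at 2 μM final in 25 mM potassium phosphate pH 8, 150 mM KCl, 0.1 mM EDTA, 1 mM DTT. Compound at 10 μM final (1% DMSO) preincubated 30 min at 30°C. Ac-PVYtQA-ACC (P6) substrate added to 160 μM final. Fluorescence (ex 380/em 460 nm) followed 1 h at 30°C. Hit defined as ≥50% drop in initial velocity versus uninhibited control.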

Human betaherpesvirus 5 = experiment: Inhibition of CMV protease at 10 uM by fluorogenic activity assay
Outline: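 CMV protease, expressed from a provided plasmid, run in the KSHV Pr fluorogenic assay format with KSHV Pr buffer and reagents, including the P6 ACC hexapeptide substrate.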

[15] = target: Granzyme B (Homo sapiens) (UniProt P10144); experiment: Inhibition of granzyme B-mediated aggregation at 30 uM after 30 mins by spectrophotometry in absence of Triton X-100
Chain of Granzyme B (Homo sapiens) (P10144 whole entry): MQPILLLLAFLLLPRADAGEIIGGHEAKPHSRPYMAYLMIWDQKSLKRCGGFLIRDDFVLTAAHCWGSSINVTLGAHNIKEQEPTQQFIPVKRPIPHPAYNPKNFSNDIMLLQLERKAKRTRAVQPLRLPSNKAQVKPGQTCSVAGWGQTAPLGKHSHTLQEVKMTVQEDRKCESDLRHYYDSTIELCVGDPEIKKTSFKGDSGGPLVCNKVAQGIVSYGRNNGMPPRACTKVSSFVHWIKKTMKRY

[16] = target: Granzyme B (Homo sapiens) (UniProt P10144); experiment: Inhibition of granzyme B-mediated aggregation at 30 uM after 30 mins by spectrophotometry in presence of Triton X-100
[17] = test system: T1, Capsid scaffolding protein (Human herpesvirus 8 type P (isolate GK18) (HHV-8) (Kaposi'ssarcoma-associated herpesvirus)), Q2HRB6 [M197D]; experiment: Inhibition of KSHV protease M197D mutant at 170 uM by 1H-15N-HSQC NMR; conditions: Human gammaherpesvirus 8
T1 sequence (whole entry): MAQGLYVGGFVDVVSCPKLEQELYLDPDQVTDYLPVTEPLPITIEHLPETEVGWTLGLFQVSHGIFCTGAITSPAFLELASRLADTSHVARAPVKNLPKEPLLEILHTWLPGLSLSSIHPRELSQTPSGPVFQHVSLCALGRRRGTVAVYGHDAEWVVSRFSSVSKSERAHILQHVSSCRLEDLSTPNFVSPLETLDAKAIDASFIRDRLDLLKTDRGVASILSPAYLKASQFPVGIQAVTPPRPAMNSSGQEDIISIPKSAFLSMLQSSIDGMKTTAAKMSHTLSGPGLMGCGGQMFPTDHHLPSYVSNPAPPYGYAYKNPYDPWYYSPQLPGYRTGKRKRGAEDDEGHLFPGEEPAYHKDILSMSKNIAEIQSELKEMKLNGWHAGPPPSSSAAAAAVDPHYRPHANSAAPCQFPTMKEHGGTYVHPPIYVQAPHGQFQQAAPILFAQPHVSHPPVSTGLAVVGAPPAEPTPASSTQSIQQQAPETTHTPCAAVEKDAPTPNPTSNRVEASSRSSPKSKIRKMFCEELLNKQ

Human gammaherpesvirus 8 [18] = experiment: Inhibition of KSHV protease dimerization at 30 uM by size exclusion chromatography
[19] = Inhibition of KSHV protease by fluorogenic activity assay; set-up: species or system Human gammaherpesvirus 8

O=C(O)c1ccc(NC(=O)c2cccc(CC3CCCCC3)n2)c(Cc2ccccc2)c1
Activity (Human gammaherpesvirus 8 [1]): Active
inhibition (Human gammaherpesvirus 8 [2]): Active
Activity (Human gammaherpesvirus 8 [3]): inactive
Km (Human gammaherpesvirus 8 [4]): 13.6 µM
Km (Human gammaherpesvirus 8 [5]): 16.5 µM
Km (Human gammaherpesvirus 8 [6]): 21.2 µM
Km (Human gammaherpesvirus 8 [7]): 23.9 µM
Km (Human gammaherpesvirus 8 [8]): 27.4 µM
kcat/Km (Human gammaherpesvirus 8 [9]): 997 M⁻¹ s⁻¹
kcat/Km (Human gammaherpesvirus 8 [10]): 673 M⁻¹ s⁻¹
kcat/Km (Human gammaherpesvirus 8 [11]): 398 M⁻¹ s⁻¹
kcat/Km (Human gammaherpesvirus 8 [12]): 280 M⁻¹ s⁻¹
kcat/Km (Human gammaherpesvirus 8 [13]): 153 M⁻¹ s⁻¹
inhibition (Human gammaherpesvirus 8 [14]): 82.7%
inhibition (Human betaherpesvirus 5): 92%
inhibition [15]: inactive
inhibition [16]: inactive
inhibition [17]: Active
inhibition (Human gammaherpesvirus 8 [18]): Active

O=C(O)c1ccc(NC(=O)c2ccc(CC3CCCCC3)nc2)c(Cc2ccccc2)c1
inhibition (Human gammaherpesvirus 8 [14]): 10%

COc1ccc(C(=O)Nc2ccc(C(=O)O)cc2Cc2ccccc2)cc1CC1CCCCC1
inhibition (Human gammaherpesvirus 8 [14]): 51.1%
IC50 [19]: 16.4 µM

COC(=O)c1ccc(NC(=O)c2cccc(CC3CCCCC3)c2)c(Cc2ccccc2)c1
inhibition (Human gammaherpesvirus 8 [14]): 9.4%

O=C(O)c1ccc(NC(=O)c2ccccc2CC2CCCCC2)c(Cc2ccccc2)c1
inhibition (Human gammaherpesvirus 8 [14]): 14.8%

O=C(O)c1ccc(NC(=O)c2cncc(CC3CCCCC3)c2)c(Cc2ccccc2)c1
inhibition (Human gammaherpesvirus 8 [14]): 7.9%

O=C(O)c1ccc(NC(=O)c2ccc(CC3CCCCC3)cc2)c(Cc2ccccc2)c1
inhibition (Human gammaherpesvirus 8 [14]): 24%

O=C(O)c1ccc(NC(=O)c2cccc(CC3CCCCC3)c2)c(Cc2ccccc2)c1
inhibition (Human gammaherpesvirus 8 [14]): 56.6%
IC50 [19]: 8.8 µM

Oc1c(Cl)cc(Cl)c(Cl)c1Cc1c(O)c(Cl)cc(Cl)c1Cl
inhibition [15]: Active
inhibition [16]: inactive
